Test results published in publication PMC7641749 (Nucleic Acids Research, 2020).

Legend:
[1] = test system: miR-144–451a; experiment: ERH rescue experiment, qRT-PCR; type: cell-based, human; conditions: ERH ectopically expressed in ERH-depleted HEK293E cells, shERH, n = 3
How it was run: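 HEK293E cells at 50% confluence got shERH (3′UTR-targeting) plasmid with Fugene HD for 48 h, then were trypsinized and counted. 4E5 cells were co-transfected with 2.5 μg total of shERH, pri-miRNA expression plasmid and wild-type or homodimerization-mutant ERH plasmid (1:2:2) using 5 μl Fugene HD. Total RNA was harvested 48 h later for qRT-PCR.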

[2] = test system: DROSHA; experiment: Co-IP of overexpressed DROSHA with ERH; type: binding, human; conditions: ectopic DROSHA co-expressed with C-terminal tail of DGCR8
How it was run: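 HEK293E cells at 50% confluence were transfected with 5 μg total of Flag-, HA- or myc-tagged plasmids using branched/linear PEI (1:1) and harvested after 2 days. Anti-Flag, anti-HA or protein G-bound anti-myc beads were incubated with lysate 1–2 h at 4°C, washed three times and eluted in SDS buffer for western blot.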

[3] = test system: DGCR8; experiment: Co-IP of ERH and DGCR8 in DROSHA knock-out cells; type: binding, human; conditions: HCT116 DROSHA knock-out cells
How it was run: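 HCT116 wild-type and DROSHA knock-out cells were grown in McCoy's 5A with 9% FBS. Proteins were boiled at 95°C for 5 min, separated on 8–16% Tris–glycine gels and transferred to PVDF. Detection was by infrared imaging or chemiluminescence.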

With Enhancer of Rudimentary Homolog [ERH] the “expression of miR-144” value [1] was “without significantly altering miR-144 expression”, the “expression of miR-451a” value [1] was “increased the expression of miR-451a” and the “interaction between DROSHA and ERH” value [2] was “could not detect meaningful interaction”. The “interaction between ERH and DGCR8” value [3] was “not affected by the absence of DROSHA”.
